Measurements taken from ChEMBL document CHEMBL4017520, “Discovery, Structure-Activity Relationship, and Antiparkinsonian Effect of a Potent and Brain-Penetrant Chemical Series of Positive Allosteric Modulators of Metabotropic Glutamate Receptor 4” (J Med Chem, 2017).
Activity calls are given as the source filed them. The rule behind the calls is not given here.

Key:
[1] = biological target: T1, Metabotropic glutamate receptor 4 (Homo sapiens, UniProt Q14833); assay: Agonist activity at recombinant human mGlu4 receptor expressed in HEK293 cells co-expressing chimeric Gi/Gq protein assessed as increase in calcium flux at 3 uM after 10 mins by Fluo4-AM dye based fluorescence assay relative to control; format: functional, cell-based
Method in brief: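 Human mGluR4 co-expressed in HEK293 cells with the chimeric Gi/Gq (GqTOP) protein, loaded with Fluo4-AM. Compound was added alone and calcium signal recorded for 10 min, compared with the buffer-evoked basal signal.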

[2] = biological target: T1, Metabotropic glutamate receptor 4; assay: Positive allosteric modulation of recombinant human mGlu4 receptor expressed in HEK293 cells co-expressing chimeric Gi/Gq protein assessed as fold shift in glutamate-induced calcium flux at 3 uM preincubated for 10 mins followed by glutamate addition measured for 3 mins by Fluo4-AM dye based fluorescence assay; format: functional, cell-based
Method in brief: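 HEK-293 cells transiently co-transfected by electroporation with human mGluR4 and chimeric Gi/Gq (GqTOP) were cultured 24 h, FCS-starved 3 h, then loaded 1 h 30 min with 1 μM Fluo4-AM in HBSS/20 mM HEPES buffer containing probenecid and 0.1% BSA. Compound was added for 10 min, then glutamate (10 or 20 concentrations over 4.5 logs), read 3 min (ex 485/em 525 nm). The fold change in glutamate potency with vs without compound gives the shift.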

Homo sapiens = species on record: Homo sapiens; assay: Selectivity ratio of compound effect for positive allosteric modulation of recombinant human mGlu4 receptor to compound effect for activity at human mGlu6 receptor
[3] = biological target: Metabotropic glutamate receptor 2 (Homo sapiens) (UniProt Q14416); assay: Activity at human mGlu2 receptor expressed in HEK293 cells co-expressing Gi/Gq assessed as effect on intracellular calcium level up to 10 uM after 10 mins by Fluo4-AM dye based fluorescence assay; format: functional, cell-based
Method in brief: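 HEK-293 cells transiently expressing the human mGluR with a promiscuous or chimeric G protein were serum-starved 3 h and loaded 1.5 h with 1 μM Fluo4-AM. Compound alone was added in assay buffer, and calcium fluorescence (ex 485/em 525) was recorded for 10 min as agonist readout.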

Rattus norvegicus [4] = species on record: Rattus norvegicus; assay: Activity at AMPA glutamate receptor in rat cerebral cortex at 10 uM
Method in brief: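 Inhibition of orthosteric ligand binding to NMDA, AMPA and kainate receptors on rat cerebral cortex membranes, tested up to 10 μM.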

[5] = biological target: D(2) dopamine receptor (Homo sapiens) (UniProt P14416); assay: Positive allosteric modulation of D2L receptor (unknown origin) at 10 uM
[6] = biological target: Tyrosine-protein kinase JAK3 (Homo sapiens) (UniProt P52333); assay: Inhibition of JAK3 (unknown origin) at 10 uM
[7] = biological target: Mitogen-activated protein kinase kinase kinase 7 (Homo sapiens) (UniProt O43318); assay: Inhibition of TAK1 (unknown origin) at 10 uM
[8] = biological target: Metabotropic glutamate receptor 7 (Homo sapiens) (UniProt Q14831); assay: Activity at human mGlu7 receptor expressed in HEK293 cells co-expressing Gi/Gq assessed as effect on LAP4-induced intracellular calcium level up to 10 uM after 10 mins by Fluo4-AM dye based fluorescence assay; format: functional, cell-based
Method in brief: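 Human mGluR7 in transfected HEK293 cells loaded with Fluo4-AM. Compound was added for 10 min, followed by L-AP4 at EC20 or EC80 in place of glutamate, and calcium fluorescence was recorded for 3 min. Results are from at least two or three independent experiments.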

[9] = biological target: T1, Metabotropic glutamate receptor 4; assay: Positive allosteric modulation of recombinant human mGlu4 receptor expressed in HEK293 cells co-expressing Gi/Gq assessed as increase in glutamate-induced calcium flux preincubated for 10 mins followed by glutamate addition measured for 3 mins by Fluo4-AM dye based fluorescence assay; format: functional, cell-based; conditions: read-out: EC50
[10] = Cmax in C57BL/6 mouse at 2 mg/kg, iv administered as single dose by LC-MS/MS analysis; format: ADME, organism-based; set-up: dose 2 mg/kg, route intravenous; conditions: in vivo
[11] = Half life in Sprague-Dawley rat at 1 mg/kg, iv administered as single dose by LC-MS/MS analysis; format: ADME, organism-based; conditions: in vivo
Method in brief: (§1)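 Single iv dose, 1 mg/kg in rat or 2 mg/kg in mouse; plasma PK parameters derived; brain/plasma ratio taken at 1 h postdose (rat) or 30 min postdose (mouse). Mean of 3 rats; 2 mice for mouse Cmax and brain/plasma.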

[12] = AUC (0 to infinity) in Sprague-Dawley rat at 1 mg/kg, iv administered as single dose by LC-MS/MS analysis; format: ADME, organism-based; set-up: dose 1 mg/kg, route intravenous, time infinity; conditions: in vivo
[13] = Ratio of drug level in C57BL/6 mouse brain to plasma at 2 mg/kg, iv administered as single dose measured after 30 mins by LC-MS/MS analysis; format: ADME, organism-based; conditions: read-out: BPR; method in brief: as §1
[14] = Cmax in Sprague-Dawley rat plasma at 10 mg/kg, po administered as single dose by LC-MS/MS analysis; format: ADME, organism-based; set-up: dose 10 mg/kg, route oral
Method in brief: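 Rats given a single oral dose of 10 mg/kg. The first plasma sample was taken at 15 min, and sampling continued to 24 h postdose. Brain was sampled at 30 min. Values are the mean (±SEM) of 3 rats.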

[15] = Cmax in C57BL/6 mouse plasma at 10 mg/kg, po administered as single dose by LC-MS/MS analysis; format: ADME, organism-based; set-up: dose 10 mg/kg, route oral
Method in brief: (§2)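 Mice given 10 mg/kg orally. Plasma Cmax was determined and brain concentration measured at 30 min postdose. Values are the mean (±SEM) of 2 mice.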

[16] = Tmax in C57BL/6 mouse plasma at 10 mg/kg, po administered as single dose by LC-MS/MS analysis; format: ADME, organism-based
Method in brief: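 Single-dose plasma PK after ip (10 or 30 mg/kg) or oral (10 mg/kg) dosing in rats, and oral 10 mg/kg dosing in mice. […] Values are mean ±SEM of 3 rats or 2 mice.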

[17] = AUC (0 to infinity) in Sprague-Dawley rat plasma at 10 mg/kg, ip administered as single dose by LC-MS/MS analysis; format: ADME, organism-based; set-up: dose 10 mg/kg, time infinity, route intraperitoneal
Method in brief: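 Rats dosed ip at 10 or 30 mg/kg. Plasma Cmax, Tmax, half-life and AUC0–inf were determined. Brain concentration was measured 30 min postdose, and brain/plasma ratio was taken at 30 min. Values are the mean (±SEM) of 3 rats.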

[18] = Drug uptake in C57BL/6 mouse brain at 10 mg/kg, po after 30 mins post dose administered as single dose by LC-MS/MS analysis; format: ADME, organism-based; conditions: read-out: Drug uptake; method in brief: as §2
[19] = Ratio of drug uptake in Sprague-Dawley rat brain at 30 mg/kg, ip to EC50 for rat mGlu4 receptor expressed in HEK293 cells
Method in brief: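 Rats received a single ip or oral dose. Brain concentration was measured 30 min postdose, mean of 3 rats, and divided by the EC50 measured in cell lines overexpressing rat mGluR4.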

[20] = Plasma concentration in Sprague-Dawley rat at 30 mg/kg, ip after 120 mins; format: ADME, organism-based
Method in brief: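 Rats dosed 30 mg/kg ip; plasma sampled over time, brain measured at 30 and 60 min; brain/plasma ratio averaged over 30 and 60 min.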

[21] = Drug uptake in Sprague-Dawley rat brain at 30 mg/kg, ip after 240 mins; format: ADME, organism-based; conditions: read-out: Drug uptake
Brain = assay: Fraction unbound in Sprague-Dawley rat brain at 30 mg/kg, ip after 120 mins; format: ADME, organism-based; conditions: in vivo, 2 h
Rattus norvegicus [22] = assay: Toxicity in 6-OHDA induced parkinsonian motor deficit Sprague-Dawley rat model assessed as induction of overacting rearing behavior up to 30 mg/kg, ip; format: organism-based; conditions: in vivo

T1 sequence (Q14833 whole entry): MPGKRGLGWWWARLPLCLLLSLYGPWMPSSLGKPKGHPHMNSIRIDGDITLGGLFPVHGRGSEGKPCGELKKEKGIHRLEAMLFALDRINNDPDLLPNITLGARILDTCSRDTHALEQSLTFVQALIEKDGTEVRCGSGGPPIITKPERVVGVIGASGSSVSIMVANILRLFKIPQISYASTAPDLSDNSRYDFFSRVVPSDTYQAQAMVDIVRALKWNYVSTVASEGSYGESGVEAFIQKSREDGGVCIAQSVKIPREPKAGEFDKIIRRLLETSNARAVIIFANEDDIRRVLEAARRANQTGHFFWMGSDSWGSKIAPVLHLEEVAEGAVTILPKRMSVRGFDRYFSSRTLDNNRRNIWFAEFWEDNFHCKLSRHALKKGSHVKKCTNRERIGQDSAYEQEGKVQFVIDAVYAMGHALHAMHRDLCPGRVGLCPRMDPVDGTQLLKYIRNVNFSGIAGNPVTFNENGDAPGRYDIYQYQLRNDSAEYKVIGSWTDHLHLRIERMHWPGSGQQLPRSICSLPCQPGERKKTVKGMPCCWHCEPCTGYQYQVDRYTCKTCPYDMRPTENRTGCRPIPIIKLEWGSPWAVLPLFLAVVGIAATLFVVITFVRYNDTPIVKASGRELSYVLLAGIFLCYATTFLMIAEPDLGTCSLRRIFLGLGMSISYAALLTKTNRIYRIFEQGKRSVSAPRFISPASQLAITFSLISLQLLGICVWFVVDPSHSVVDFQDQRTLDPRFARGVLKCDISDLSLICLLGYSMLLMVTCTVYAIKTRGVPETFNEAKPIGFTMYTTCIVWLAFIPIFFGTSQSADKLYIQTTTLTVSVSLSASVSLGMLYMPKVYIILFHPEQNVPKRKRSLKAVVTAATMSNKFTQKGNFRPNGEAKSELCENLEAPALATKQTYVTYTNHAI
Metabotropic glutamate receptor 7 (Homo sapiens), sequence (Q14831 whole entry): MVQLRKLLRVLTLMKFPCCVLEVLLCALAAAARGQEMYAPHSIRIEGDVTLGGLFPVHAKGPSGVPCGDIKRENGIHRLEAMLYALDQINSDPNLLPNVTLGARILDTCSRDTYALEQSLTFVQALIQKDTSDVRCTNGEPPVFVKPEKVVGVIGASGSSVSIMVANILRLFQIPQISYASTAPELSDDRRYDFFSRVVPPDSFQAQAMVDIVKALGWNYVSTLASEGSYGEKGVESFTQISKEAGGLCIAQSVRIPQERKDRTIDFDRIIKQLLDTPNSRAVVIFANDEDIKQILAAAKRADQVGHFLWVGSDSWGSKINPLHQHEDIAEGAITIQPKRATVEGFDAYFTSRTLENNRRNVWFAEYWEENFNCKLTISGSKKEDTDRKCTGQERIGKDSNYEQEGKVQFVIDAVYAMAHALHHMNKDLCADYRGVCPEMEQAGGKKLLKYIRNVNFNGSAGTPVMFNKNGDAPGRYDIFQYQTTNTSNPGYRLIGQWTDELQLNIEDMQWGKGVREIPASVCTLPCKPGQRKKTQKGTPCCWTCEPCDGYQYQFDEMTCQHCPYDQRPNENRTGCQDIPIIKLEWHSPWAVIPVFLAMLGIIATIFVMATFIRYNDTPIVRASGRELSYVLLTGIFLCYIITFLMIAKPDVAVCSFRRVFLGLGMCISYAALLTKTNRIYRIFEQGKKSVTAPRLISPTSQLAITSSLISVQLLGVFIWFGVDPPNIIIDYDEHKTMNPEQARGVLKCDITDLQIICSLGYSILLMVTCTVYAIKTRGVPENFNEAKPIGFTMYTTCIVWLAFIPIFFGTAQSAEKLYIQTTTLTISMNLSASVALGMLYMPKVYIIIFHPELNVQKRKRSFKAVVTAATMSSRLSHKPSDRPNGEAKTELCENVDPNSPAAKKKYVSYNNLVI
Mitogen-activated protein kinase kinase kinase 7 (Homo sapiens), sequence (O43318 whole entry): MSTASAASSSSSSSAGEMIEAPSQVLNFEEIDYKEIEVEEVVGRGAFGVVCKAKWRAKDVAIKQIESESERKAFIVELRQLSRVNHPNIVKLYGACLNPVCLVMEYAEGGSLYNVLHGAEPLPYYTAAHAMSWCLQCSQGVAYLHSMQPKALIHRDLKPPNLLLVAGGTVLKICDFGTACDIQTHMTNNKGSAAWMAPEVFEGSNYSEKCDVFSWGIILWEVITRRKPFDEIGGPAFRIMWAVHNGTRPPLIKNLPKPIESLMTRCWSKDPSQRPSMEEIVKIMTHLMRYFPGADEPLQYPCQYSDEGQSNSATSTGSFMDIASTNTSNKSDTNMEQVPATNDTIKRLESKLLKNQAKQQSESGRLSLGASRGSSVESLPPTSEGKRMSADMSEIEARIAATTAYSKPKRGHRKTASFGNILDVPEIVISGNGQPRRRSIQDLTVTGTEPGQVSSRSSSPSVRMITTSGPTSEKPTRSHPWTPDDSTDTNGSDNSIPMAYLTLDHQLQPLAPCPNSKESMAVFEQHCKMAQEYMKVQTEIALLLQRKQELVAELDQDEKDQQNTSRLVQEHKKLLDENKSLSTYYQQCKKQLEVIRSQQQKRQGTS
D(2) dopamine receptor (Homo sapiens), sequence (P14416 whole entry): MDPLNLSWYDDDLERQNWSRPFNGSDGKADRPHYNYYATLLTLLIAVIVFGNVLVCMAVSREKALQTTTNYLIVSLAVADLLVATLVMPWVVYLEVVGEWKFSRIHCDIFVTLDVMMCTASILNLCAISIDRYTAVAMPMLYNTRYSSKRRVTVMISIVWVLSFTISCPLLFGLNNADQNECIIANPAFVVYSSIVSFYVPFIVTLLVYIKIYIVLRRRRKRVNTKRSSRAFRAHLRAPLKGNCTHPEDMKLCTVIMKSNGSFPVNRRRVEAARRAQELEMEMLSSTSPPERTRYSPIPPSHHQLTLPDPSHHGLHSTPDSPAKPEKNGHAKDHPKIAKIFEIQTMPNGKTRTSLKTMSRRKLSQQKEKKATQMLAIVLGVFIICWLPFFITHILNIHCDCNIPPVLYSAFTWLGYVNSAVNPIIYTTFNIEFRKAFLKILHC
Metabotropic glutamate receptor 2 (Homo sapiens), sequence (Q14416 19-872 limits assumed): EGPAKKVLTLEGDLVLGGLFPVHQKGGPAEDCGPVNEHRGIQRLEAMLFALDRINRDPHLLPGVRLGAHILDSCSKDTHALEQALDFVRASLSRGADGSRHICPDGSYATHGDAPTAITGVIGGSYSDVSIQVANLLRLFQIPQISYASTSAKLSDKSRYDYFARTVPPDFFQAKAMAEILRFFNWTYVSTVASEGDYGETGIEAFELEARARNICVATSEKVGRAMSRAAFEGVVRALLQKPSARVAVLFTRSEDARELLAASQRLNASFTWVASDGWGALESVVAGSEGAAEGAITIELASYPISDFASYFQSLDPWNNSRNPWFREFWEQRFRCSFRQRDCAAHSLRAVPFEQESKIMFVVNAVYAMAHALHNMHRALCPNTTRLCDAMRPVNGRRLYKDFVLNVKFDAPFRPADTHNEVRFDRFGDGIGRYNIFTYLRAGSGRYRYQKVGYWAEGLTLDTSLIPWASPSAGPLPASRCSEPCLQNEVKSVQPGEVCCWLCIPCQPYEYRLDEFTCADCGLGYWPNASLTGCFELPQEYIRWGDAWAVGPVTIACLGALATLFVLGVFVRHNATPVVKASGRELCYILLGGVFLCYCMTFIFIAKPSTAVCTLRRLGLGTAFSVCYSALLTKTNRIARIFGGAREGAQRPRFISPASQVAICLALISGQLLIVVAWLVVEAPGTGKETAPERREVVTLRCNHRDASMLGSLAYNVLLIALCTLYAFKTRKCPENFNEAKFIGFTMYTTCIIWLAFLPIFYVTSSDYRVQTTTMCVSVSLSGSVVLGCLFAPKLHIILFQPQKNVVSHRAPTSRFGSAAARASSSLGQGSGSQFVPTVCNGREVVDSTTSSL
Tyrosine-protein kinase JAK3 (Homo sapiens), sequence (P52333 whole entry): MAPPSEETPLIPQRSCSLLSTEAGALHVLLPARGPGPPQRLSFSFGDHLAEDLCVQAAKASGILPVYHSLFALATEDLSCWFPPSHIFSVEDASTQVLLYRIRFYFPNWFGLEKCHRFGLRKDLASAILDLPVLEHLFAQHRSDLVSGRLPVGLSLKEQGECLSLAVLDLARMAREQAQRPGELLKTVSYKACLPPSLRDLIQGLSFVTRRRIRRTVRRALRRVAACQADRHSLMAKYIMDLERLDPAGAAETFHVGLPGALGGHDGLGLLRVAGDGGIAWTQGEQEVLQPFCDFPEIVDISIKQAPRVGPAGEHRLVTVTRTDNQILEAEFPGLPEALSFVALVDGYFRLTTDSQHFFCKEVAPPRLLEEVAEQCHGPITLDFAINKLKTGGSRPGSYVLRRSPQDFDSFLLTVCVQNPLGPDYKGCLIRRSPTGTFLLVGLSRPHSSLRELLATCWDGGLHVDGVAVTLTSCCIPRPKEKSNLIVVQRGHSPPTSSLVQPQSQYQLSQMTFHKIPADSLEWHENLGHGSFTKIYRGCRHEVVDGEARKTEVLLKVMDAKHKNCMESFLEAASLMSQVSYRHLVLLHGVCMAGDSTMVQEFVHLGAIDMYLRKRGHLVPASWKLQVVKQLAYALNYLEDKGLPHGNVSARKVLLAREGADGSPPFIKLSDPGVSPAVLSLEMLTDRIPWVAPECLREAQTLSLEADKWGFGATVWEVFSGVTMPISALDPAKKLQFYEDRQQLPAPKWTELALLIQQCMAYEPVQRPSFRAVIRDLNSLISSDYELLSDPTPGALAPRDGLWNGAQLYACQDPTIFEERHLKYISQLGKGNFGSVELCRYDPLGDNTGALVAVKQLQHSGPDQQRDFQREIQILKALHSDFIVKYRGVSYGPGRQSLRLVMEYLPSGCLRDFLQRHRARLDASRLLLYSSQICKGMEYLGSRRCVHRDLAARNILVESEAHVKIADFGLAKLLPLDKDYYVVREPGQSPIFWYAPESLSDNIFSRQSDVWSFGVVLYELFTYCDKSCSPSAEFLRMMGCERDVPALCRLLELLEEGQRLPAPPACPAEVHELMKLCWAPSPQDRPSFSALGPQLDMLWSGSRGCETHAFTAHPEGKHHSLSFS

## O/N=c1\cc(-c2cc3cccn3cn2)oc2ccc(OCCN3CCOCC3)cc12 [listing 1 of 2 here]
[1]
  Activity: 19%
[2]
  fold change (FC): 10
Homo sapiens
  Selectivity ratio: 13
[3]
  Activity: inactive
Rattus norvegicus [4]
  Activity: inactive
[5]
  Activity: inactive
[6]
  inhibition: inactive
[7]
  inhibition: inactive
[8]
  Activity: inactive

## O/N=c1\cc(-c2cc3cccn3cn2)oc2ccc(OCCN3CCOCC3)cc12 [listing 2 of 2 here]
[9]
  EC50: 0.046 µM
[10]
  Cmax: 0.753 µg/mL
[11]
  half-life: 44 min
[12]
  AUC(0-inf): 0.166 µg·h/mL
[13]
  Kp at 0.5 h: 3.6
[14]
  Cmax: 0.135 µg/mL
[15]
  Cmax: 0.229 µg/mL
[16]
  Tmax: 30 min
[17]
  AUC(0-inf): 2.25 µg·h/mL
[18]
  concentration at 0.5 h: 390 ng/g
[19]
  Ratio: 14.5
[20]
  concentration at 2 h: 0.535 µg/mL
[21]
  concentration at 4 h: 322 ng/g
Brain
  Drug uptake(free): 13 ng/g
Rattus norvegicus [22]
  Activity: Non-Toxic
